High-throughput results: PubChem BioAssay, Sanford-Burnham Center for Chemical Genomics
SENP6 block: blocks the human protease SENP6; Q9GZR1; Recombinant SENP6 catalytic domain, aminoluciferin luminescence; inhibition, % at 10 µM; 330,000 compounds, 1.8% hits;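 active = inhibition above about 50% at the single tested dose, limit read from the data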;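 note: plate controls were DMSO wells with enzyme for no effect and DMSO wells lacking enzyme for full effect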
SENP8 block-1: SENP8 protease inhibition | Q96LD8 | 330,000 compounds, 1.2% hits | inhibition, % at 10 µM | purified SENP8, Z-RLRGG-aminoluciferin cleavage, luminescence | AID 2540; in the data active = inhibition above about 50%
SENP7 block: inhibitors of human SENP7 protease; Q9BQF6; recombinant SENP7, Z-RLRGG-aminoluciferin luminescence, 40 min; inhibition, % at 5 µM; 330,000 compounds, 1.5% hits; AID 434973;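 active = inhibition above about 50% at the single test dose, limit read from the data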;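 note: plate controls were DMSO with enzyme for no effect and no enzyme buffer wells for full effect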
Target sequence (Q9BQF6 706-1050 limits assumed): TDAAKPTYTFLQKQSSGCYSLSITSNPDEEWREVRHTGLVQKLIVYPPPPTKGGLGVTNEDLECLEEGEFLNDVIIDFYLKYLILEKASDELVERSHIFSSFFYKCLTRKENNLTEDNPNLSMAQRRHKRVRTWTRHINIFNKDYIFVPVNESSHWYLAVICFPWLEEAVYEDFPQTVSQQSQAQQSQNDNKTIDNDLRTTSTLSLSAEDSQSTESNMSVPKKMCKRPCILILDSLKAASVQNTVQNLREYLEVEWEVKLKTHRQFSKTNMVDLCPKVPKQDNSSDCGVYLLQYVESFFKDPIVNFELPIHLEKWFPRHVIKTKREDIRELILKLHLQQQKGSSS
SENP8 block-2: SENP8 (human) protease inhibition. recombinant SENP8, Nedd8 substrate fluorescence. Q96LD8. inhibition, % at 20 µM. 360,000 compounds, 0.64% hits. AID 602440; in the data active = inhibition mostly above about 40%, no sharp cut-off; inactive = mostly below about 27%
SENP1 FRET inh: SENP1 (human) catalytic domain inhibition. 360,000 compounds, 0.21% hits. inhibition, % at 10 µM. Q9P0U3. recombinant SENP1 catalytic domain, CyPet-SUMO1-YPet FRET cleavage;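 active = inhibition at least 30% at 10 µM, raw YFP signal under a set limit, fluorescence ratio 0.5 to 1.5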;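 note: 0% = enzyme with DMSO and 100% = no enzyme wells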
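Controls: no-enzyme wells low, DMSO-plus-enzyme wells high control. Test system: human recombinant His6-tagged SENP1 catalytic domain enzyme. Reagent: SFCypet-SUMO1-SFYpet FRET protein substrate, 25 nM final. Doses: one dose per compound, 10 µM, 0.5% DMSO. Detection: FRET, CFP and YFP emission. Timing: 50 min reaction at room temperature.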
SENP8 confirm: human SENP8 inhibition, confirmed; 6,200 compounds, 40% hits; shares compounds with SENP7 block; Recombinant SENP8, Z-RLRGG-aminoluciferin luminescence, 60 min; inhibition, % at 12.5 µM;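 active = mean inhibition across replicates above about 50%, limit read from the data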
SENP6 conf: confirmation of human SENP6 protease inhibitors. shares compounds with SENP7 block. recombinant SENP6, Z-RLRGG-aminoluciferin luminescence. inhibition, % at 12.5 µM. 6,200 compounds, 58% hits. AID 488915
SENP7 conf: human SENP7 inhibition, confirmed | inhibition, % at 12.5 µM | 6,200 compounds, 69% hits | recombinant SENP7, Z-RLRGG-aminoluciferin luminescence, 40 min | shares compounds with SENP7 block
Casp3 SENP sel: inhibits human caspase-3 in SENP selectivity test; shares compounds with SENP7 block; purified caspase-3, Z-DEVD-aminoluciferin luminescence, 60 min; inhibition, % at 12.5 µM; 6,200 compounds, 60% hits; AID 488918;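 active = mean inhibition above about 50%, limit read from the data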;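 note: plate controls were enzyme with DMSO for no effect and wells without caspase-3 for full effect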
Target sequence (P42574 28-227 limits assumed): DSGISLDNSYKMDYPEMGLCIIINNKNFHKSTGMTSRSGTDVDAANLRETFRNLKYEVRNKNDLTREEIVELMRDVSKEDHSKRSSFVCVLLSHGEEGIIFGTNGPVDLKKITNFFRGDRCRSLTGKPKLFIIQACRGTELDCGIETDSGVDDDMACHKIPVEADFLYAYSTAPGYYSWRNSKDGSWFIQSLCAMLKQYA
Luc interf: luminescence interference (SENP counter-screen) | AID 488919 | 6,200 compounds, 39% hits | Pre-incubated SENP8/Z-RLRGG-aminoluciferin, luciferase luminescence interference | inhibition, % at 12.5 µM | shares compounds with SENP7 block;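 active = mean inhibition above about 50% when retested at one dose, limit read from the data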;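 note: plate controls were DMSO wells with completed reaction for no effect and substrate without enzyme for full effect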
* marks the source's active call; other numbers are inactive results; i = inactive; . = not tested or not shown. Sampled rows, rich in hits. Any-hit rate of the full collection: about 2.5%.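 Rule for the calls, unless noted: active = mean inhibition above about 50% in the one-dose retest (limit read from the data); inactive = the rest.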

SMILES	SENP6 block	SENP8 block-1	SENP7 block	SENP8 block-2	SENP1 FRET inh	SENP8 confirm	SENP6 conf	SENP7 conf	Casp3 SENP sel	Luc interf
Cn1nccc1C(=O)Nc1ccc(OC(=O)c2ccnn2C)cc1	-28	-9	-4	10	11	.	.	.	.	.
Cc1ccc(-c2cc(-c3ccc(C)cc3O)[nH]n2)cc1	45	12	13	19	2	.	.	.	.	.
Cc1ccsc1C(=O)N/N=C/c1ccc2c(c1)OCO2	97*	96*	100*	-63	1	96*	100*	103*	99*	99*
C=CCNc1nc(C(=O)OCC(=O)c2ccc(Cl)cc2)cs1	-13	-14	-9	2	-4	.	.	.	.	.
Cc1ccc(-n2nnc(-c3nccs3)n2)cc1	94*	94*	98*	14	-1	97*	97*	101*	97*	94*
Cc1ccc(C(=O)Nc2nccc(-c3cccs3)n2)cc1	-14	-10	-10	-7	0	.	.	.	.	.
C/C(=N\O)C(C)Oc1ccc(Cl)cc1 (centres undefined)	-20	2	1	12	1	.	.	.	.	.
CCCc1[nH]n(-c2nc3ccccc3s2)c(=O)c1C=NCCN1CCOCC1	51*	34	36	23	-1	56*	40	52*	60*	55*
COc1ccc2c(c1O)C(=O)c1ccccc1C2=O	4	5	10	.	.	.	.	.	.	.
COc1ccc(/C=N/Nc2ccccn2)c(OC)c1OC	-15	-7	2	-7	0	.	.	.	.	.
CSc1nc(NC(C)=O)nc(C)c1Br	-10	-1	2	26	1	.	.	.	.	.
Nc1ccc(N(CCO)CCO)cc1	57*	29	21	65*	21	20	22	15	6	4
CC(C)c1ccc(-c2csc(NC(=O)c3cccs3)c2C(=O)O)cc1	96*	91*	29	-64	-1	11	98*	90*	84*	84*
Cc1cc(NCCCCCCCNc2cc(C)nc3cc([N+](=O)[O-])ccc23)c2ccc([N+](=O)[O-])cc2n1	.	.	.	i	1	.	.	.	.	.
COCCCNC(=O)CN(c1cc(Cl)ccc1OC)S(=O)(=O)c1ccc(C)c([N+](=O)[O-])c1	73*	-10	-6	17	-1	6	3	-10	-5	-2
Cc1ccccc1NC(=O)Nc1nc2ccc(S(C)(=O)=O)cc2s1	-12	-12	51*	0	2	-21	-16	-6	-8	-6
CCCCc1ccc(S(=O)(=O)NC(=O)C2(C)CCN2C(=O)CC2CC2)cc1 (centres undefined)	.	.	.	2	2	.	.	.	.	.
NS(=O)(=O)OCC(Cc1ccccc1)N1C(=O)c2ccccc2C1=O (centres undefined)	-18	-18	-3	20	1	.	.	.	.	.
Cc1cc(C)nc(SCC(=O)N/N=C/c2ccc3c(c2)OCO3)n1	62*	52*	4	-6	1	6	9	-5	2	7
COc1ccc(-c2ccc3oc(-c4ccsc4)cc(=O)c3c2)cn1	0	22	70*	i	-1	17	16	18	15	1
O=C(Nc1nc2ccc(F)cc2s1)C1=NN(c2ccccc2)C(=O)CC1	55*	26	11	-42	-3	-13	1	20	1	-5
O=C(NC1=NCCS1)C1COc2ccccc2O1 (centres undefined)	82*	64*	85*	21	2	77*	76*	95*	94*	85*
COc1cc(/C=C2\NC(=S)NC2=O)ccc1OCc1cccc(C(=O)O)c1	28	-12	-4	-82	-4	.	.	.	.	.
O=C(/C=C/c1ccc2c(c1)OCO2)c1ccccn1	75*	73*	71*	0	-93	92*	89*	95*	69*	68*
CCN1CCN(C(=O)CCc2nnc3ccc(N4CCC5(CC4)OCCO5)nn23)CC1	-4	11	-1	-4	-1	.	.	.	.	.
SMILES	SENP6 block	SENP8 block-1	SENP7 block	SENP8 block-2	SENP1 FRET inh	SENP8 confirm	SENP6 conf	SENP7 conf	Casp3 SENP sel	Luc interf
COc1cccc2oc3cc(C#Cc4ccccn4)ccc3c(=O)c12	23	-16	6	.	.	.	.	.	.	.
C/C(=N\NC(=O)Cc1ccc(Cl)cc1)c1cccc(NC(=O)c2cccnc2)c1	3	-4	4	9	3	.	.	.	.	.
Cc1cc(C(=O)O/N=C(\N)c2ccncc2)ccc1[N+](=O)[O-]	37	18	57*	23	1	8	6	38	43	26
Cc1cccc(C(=O)O[C@H]2[C@H](C)NS(=O)(=O)[C@H]3CC4C=C[C@]23O4)c1	2	-8	-7	10	1	.	.	.	.	.
COc1ccc(-c2nnc(NC(=O)c3c(OC)cccc3OC)s2)cc1	12	-1	-9	-231	0	.	.	.	.	.
CCOC(=O)/C(C#N)=C1\C(=O)N(Cc2ccccc2)c2ccccc21	-2	-3	6	24	-1	.	.	.	.	.
O=c1[nH]c(/C=C/c2ccccc2Cl)nc2ccccc12	77*	76*	94*	-52	-3	43	42	60*	37	3
CC1CCCN(c2ccc3nc4ccccc4c(=O)n3n2)C1 (centres undefined)	61*	35	50	-176	-18	46	52*	81*	83*	20
CN(C(=O)c1ccco1)c1nc2c(s1)CCCC2	-4	85*	92*	28	-1	8	91*	101*	94*	89*
Clc1ccc(-n2nnc(-c3nccs3)n2)cc1Cl	82*	72*	82*	8	1	24	44	60*	68*	-5
CCc1ccc(/C=C2/SC(=S)N(CCC(=O)Nc3ccc(C(=O)O)cc3)C2=O)cc1	22	85*	75*	22	4	12	11	2	3	-1
COc1ccc(/C=C2/SC(=S)N(Cc3ccccc3)C2=O)cc1O	-23	-15	-10	20	-86	.	.	.	.	.
COc1ccc(C2=NS(=O)(=O)N(C)C(C(=O)N3CCCCC3C)=C2)cc1 (centres undefined)	-10	-16	16	-245	4	.	.	.	.	.
COc1ccc(-c2csc(Nc3ncccc3C)n2)cc1	100*	92*	93*	11	1	95*	97*	102*	87*	92*
